This sample holds only a part of the variants without activity.

Among the data in the RNAGym collection of RNA variant scans (doi:10.1101/gad.245936.114) are nonsense suppression values, retold here.

The chains are these.
B1: tRNA (parent)
chain: CUCUCGGUAGCCAAGUUGGUUUAAGGCGCAAGACUUUAAUUUAUCACUACGAAAUCUUGAGAUCGGGCGUUCGACUCGCCCCCGGGAGAUUUUUUCCUCGAGCAA

Variants of B1 are the subject of this data set. Kind of data set: nonsense suppression (GFP-seq) (ratio to wild type); higher = more function; SUP4oc tRNA, yeast GFP reporter sort-seq. An outline of the steps:
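Sorted GFP/RFP bins of yeast were each Illumina-sequenced with a phred ≥30 cutoff; the cells held a genome-integrated ochre-suppressor tRNA variant from a library with ~3% random mutations, a galactose-driven GFP ochre reporter, and RFP. Culture was in raffinose/galactose medium containing 80 mg/L adenine. Nonsense suppression, termed GFPSEQ, is the median GFP/RFP of the bins weighted by each variant's estimated cell share per bin, relative to the unmutated parent tRNA, for variants reaching ≥100 reads and ≥30 cells.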
Turning to CUCUCGGUAGCCAAGUUGGUUUAAGGCGUAAGACUUUAAUUUAUCACUACGAAAUCUUGUGAUCGGGCGUUCGACUCGCCCCCGGGAGAUUUUUUCCUCGAGCAA, the nonsense suppression was 1.18.
For CUCUCGGUAGCCAAGUUGGUUUAAGGCGUAAGACUUUAAUUUAUCACUACGAAAUCUUGGGAUCGGGCGUUCGACUCGCCCCCGGGAGAUUUUUUCCUCGAGCAA the value was 0.114.
Take CUCUCGGUAGCCAAGUUGGUUUAAGGCGCCAGACUUUAAUUUAUCACUACGAAAACUUGAGAUCGGGCGUUCGACUCGCCCCCGGGAGAUUUUUUCCUCGAGCAA: the nonsense suppression is ≤ 0.026.
Take CUCUCGGUAGCCAAGUUGGUUUAAGGCGUAAGACUUUAAUUUAUCACUACGAAAUCUUGAGAUCGGGCGUUCGACUCGCCCUCGGGAGAUUUUUUCCUCGAGCAA: the nonsense suppression turned out to be 0.224.
Under CUCUCGGUAGCCAAGUUGGUUUAAGGCGUAAGACUUUAAUUUAUCACUACGAAAUCUUGAGAUCGGGUGUUCGACUCGCCCCCGGGAGAUUUUUUCCUCGAGCAA stands 0.272; under CUCUCGGUAGCCAAGUUGGUUUAAGGCGGAAGAGUUUAAUUUAUCACUACGAAAUCUUGAGAUCGGGCGUUCGACUCGCCCCCGGGAGAUUUUUUCCUCGAGCAA, ≤ 0.026.
Take CUCUCGGUAGCCAAGUUGGUUUAAGGCGUAAGACCUUAAUUUAUCACUACGAAAUCUUGAGAUCGGGCGUUCGACUCGCCCCCGGGAGAUUUUUUCCUCGAGCAA: the nonsense suppression amounted to 0.0545.
As for CUCUCGGUAGCCAAGUUGGUUUAAGGCGUAAGACUUUAAUUUAUCACUACGAAAUCUUGAGAUCGGGCGUUUGACUCGCCCCCGGGAGAUUUUUUCCUCGAGCAA, the nonsense suppression was found to be 0.101.
Turning to CUCUCGGUAGCCAAGUUGGUUUAAGGCGCCAGACUUUAAUUUAUCACUACGAAUUCUUGGGAUCGGGCGUUCGUCUCGCCCCCGGGAGAUUUUUUCCUCGAGCAA, the nonsense suppression was ≤ 0.026.
With CUCUCGGUAGCCAAGUUGGUUUAAGGCGUAAGACUUUAAUUUAUCACUACGAAAUCUUGAGAUUGGGCGUUCGACUCGCCCCCGGGAGAUUUUUUCCUCGAGCAA, the nonsense suppression came out at 0.035.
For CUCUCGGUAGCCAAGUUGGUUUAAGGCGUAAGACUUUAAUUUAUCACUACGAAAUCUUGAGACCGGGCGUUCGACUCGCCCCCGAGAGAUUUUUUCCUCGAGCAA the value was 0.849.
For CUCUCGGUAGCCAAGUUGGUUUAAGGCGUAAGACCUUAAUUUAUCACUACGAAAUCUGGAGAUUGCGCGUUCGACUCGCCCCCGGGAGAUUUUUUCCUCGAGCAA the value was ≤ 0.026.
Regarding CUCUCGGUAGCCAAGUUGGUUUAAGGCGUAAGACUUUAAUUUAUCACUACGAAAUCUUGAGAUCAGGCGUUCGACUCGCCUCCGGGAGAUUUUUUCCUCGAGCAA, the nonsense suppression was determined as 1.14.
Turning to CUCUCGGUAGCCAAGUUGGUUUAAGGCGUAAGACUUUAAUUUAUCACUACGAAAUCAUGAGAGCGGGCGUUCGACUCGCCCCCGGGAGAUUUUUUCCUCGAGCAA, the nonsense suppression was ≤ 0.026.
For the variant CUCUCGGUAGCCAAGUUGGUUUAAGGCGGAAGACUUUAAUUUAUCACUACGAAAUCUAGAGAUCGGGCGUUCGACUCGCCCCCGGGAGAUUUUUUCCUCGAGCAA, the nonsense suppression is ≤ 0.026.
In the case of CUCUCGGUAGCCAAGUUGGUUUAAGGCGUAAGACUUUAAUUUAUCACUACGAAUUCUUGAGAUCGGGCGUUCGACUCGCCCCCGGGAGAUUUUUUCCUCGAGCAA, the nonsense suppression stood at 0.869.
CUCUCGGUAGCCAAGUUGGUUUAAGGCGCCUGACUUUAAUUUAUCACUACGAAAUCUUGAGAUCGGGCGUUCGACUCGCCCCCGGGAGAUUUUUUCCUCGAGCAA: the nonsense suppression was ≤ 0.026.
As for CUCUCGGUAGCCAAGUUGGUUUAAGGCGUAAGACUUUAAUUUAUCACUACGAAAUCUUGAGAUCGGGCGUCCGACUCGCCCCCGGGAGAUUUUUUCCUCGAGCAA, the nonsense suppression was 0.0323.
Regarding CUCUCGGUAGCCAAGUUGGUUUAAGGCGUAAGACUUUAAUUUAUCACUACGAAAUCUUGAGAUCGGGCGUUCAACUCGCCCCCGGGAGAUUUUUUCCUCGAGCAA, the nonsense suppression turned out to be 0.238.
As for CUCUCGGUAGCCAAGUUGGUUUAAGGCGUAAGACUUUAAUUUAUCACUACGAAAUCUUGAGAUCGGGCGUUCGACCCGCCCCCGGGAGAUUUUUUCCUCGAGCAA, the nonsense suppression was determined as 0.772.
As to CUCUCGGUAGCCAAGUUGGUUUAAGGCGUAAGACUUUAAUUUAUCACUACGAAAUCUUGAGAUCGGGCGUUCGACACGCCCCCGGGAGAUUUUUUCCUCGAGCAA, the nonsense suppression worked out at 0.224.
As to CUCUCGGUAGCCAAGUUGGUUUAAGGCGUAAGACUUUAAUUUAUCACUACGAAAUCUUGAGAUCGGGCGUUCGACUGGCCCCCGGGAGAUUUUUUCCUCGAGCAA, the nonsense suppression was 0.0454.
For CUCUCGGUAGCCAAGUUGGUUUAAGGCGUCAGACUUUAAUUUAUCACUACGAAAUCUUGAGAUCGGGCGUUCGACUCGCCCCCGGGAGAUUUUUUCCUCGAGCAA the value was 0.196; for CUCUCGGUAGCCAAGUUGGUUUAAGGCGUGAGACUUUAAUUUAUCACUACGAAAUCUUGAGAUCGGGCGUUCGACUCGCCCCCGGGAGAUUUUUUCCUCGAGCAA, 1.1.
As to CUCUCGGUAGCCAAGUUGGUUUAAGGCGUUAGACUUUAAUUUAUCACUACGAAAUCUUGAGAUCGGGCGUUCGACUCGCCCCCGGGAGAUUUUUUCCUCGAGCAA, the nonsense suppression stood at 0.124.
As to CUCUCGGUAGCCAAGUUGGUUUAAGGCGGAAGACUUUAAUUUAUCACUACGAAAUCUUGAGAUCGGGCGUUCGACUCGCCCCCGGGAGAUUUUUUCCUCGAGCAA, the nonsense suppression is ≤ 0.026.
On to CUCUCGGUAGCCAAGUUGGUUUAAGGCGUAAGACUUUAAUUUAUCACUACGAAAUCUUGAGAUCGGGCGUUCGACUCGCCCCCGGGAGAUUUUUUCCUCGAGCAA, for which the nonsense suppression came out at 1.07.
